The values below come from ChEMBL document CHEMBL1142473, “Antitumor studies. Part 5: Synthesis, antitumor activity, and molecular docking study of 5-(monosubstituted amino)-2-deoxo-2-phenyl-5-deazaflavins” (Bioorg Med Chem, 2008).

One test concerns CCRF-HSB-2. Briefly: Growth inhibition of human CCRF-HSB-2 cells by MTT method. The test is classed as functional, cell-based. The method in brief:
(§1)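 IC50 taken from the dose-response curve; AraC run alongside as positive control.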

Another test relates to KB. Put plainly: Growth inhibition of human KB cells by MTT method. The class given is functional, cell-based. The method in brief:
as §1

Each structure is given as a SMILES string. Values after ≈ are worked out from the molar mass of the structure shown.

With `CCn1c2nc(-c3ccccc3)nc(=O)c-2c(NCc2ccccc2)c2cc(C)ccc21`, the IC50 was 6.9 µg/mL (≈ 16.4 µM) in the test with CCRF-HSB-2 and 17.2 µg/mL (≈ 40.9 µM) in the test on KB.

Consider `CCCNc1c2c(=O)nc(-c3ccccc3)nc-2n(C)c2ccccc12`, for which the IC50 in the test on CCRF-HSB-2 was more than 100 µg/mL; in the test with KB, 18 µg/mL (≈ 52.3 µM).

Take `CCCCNc1c2c(=O)nc(-c3ccccc3)nc-2n(C)c2ccccc12`: the figures for the IC50 with CCRF-HSB-2 and in the test on KB were 4.7 µg/mL (≈ 13.1 µM) and 6.6 µg/mL (≈ 18.4 µM), respectively.

Regarding `CCCCCCCCNc1c2c(=O)nc(-c3ccccc3)nc-2n(C)c2ccccc12`, the IC50 is more than 100 µg/mL with CCRF-HSB-2 and 32.9 µg/mL (≈ 79.4 µM) in the test on KB.

With `CCCCCCCCNc1c2c(=O)nc(-c3ccccc3)nc-2n(C)c2ccc(C)cc12`, the figures for the IC50 in the test on CCRF-HSB-2 and in the test with KB were 8.6 µg/mL (≈ 20.1 µM) and 4.7 µg/mL (≈ 11 µM), respectively.

As to `CCCCNc1c2c(=O)nc(-c3ccccc3)nc-2n(CC)c2ccc(C)cc12`, the IC50 in the test with CCRF-HSB-2 was found to be 8.9 µg/mL (≈ 23 µM); in the test with KB, 8.6 µg/mL (≈ 22.3 µM).

In the case of `CCCCCCCCNc1c2c(=O)nc(-c3ccccc3)nc-2n(CC)c2ccc(C)cc12`, the figures for the IC50 in the test with CCRF-HSB-2 and in the test on KB were 5.7 µg/mL (≈ 12.9 µM) and 2 µg/mL (≈ 4.52 µM), respectively.

As for `Cc1ccc(Nc2c3c(=O)nc(-c4ccccc4)nc-3n(C)c3ccccc23)cc1C`, the values for the IC50 with CCRF-HSB-2 and with KB were 0.75 µg/mL (≈ 1.85 µM) and 1.6 µg/mL (≈ 3.94 µM), respectively.

With `Cc1ccc(Nc2c3c(=O)nc(-c4ccccc4)nc-3n(C)c3ccccc23)cc1`, the IC50 with CCRF-HSB-2 is 1.1 µg/mL (≈ 2.8 µM); in the test with KB it was 1.8 µg/mL (≈ 4.59 µM).

For `CCCCNc1c2c(=O)nc(-c3ccccc3)nc-2n(CC)c2ccccc12`, the half-inhibitory concentration (IC50) in the test on CCRF-HSB-2 was 8.3 µg/mL (≈ 22.3 µM); in the test on KB, 7.6 µg/mL (≈ 20.4 µM).

Turning to `CCCCCCCCNc1c2c(=O)nc(-c3ccccc3)nc-2n(CC)c2ccccc12`, the IC50 is 20.4 µg/mL (≈ 47.6 µM) in the test with CCRF-HSB-2 and 12 µg/mL (≈ 28 µM) in the test with KB.

In the case of `CCn1c2nc(-c3ccccc3)nc(=O)c-2c(NCCc2ccccc2)c2ccccc21`, the IC50 in the test on CCRF-HSB-2 came to 63.3 µg/mL (≈ 151 µM); in the test with KB, 53.4 µg/mL (≈ 127 µM).

Take `CCCCNc1c2c(=O)nc(-c3ccccc3)nc-2n(C)c2ccc(C)cc12`: the IC50 amounted to 2.1 µg/mL (≈ 5.64 µM) with CCRF-HSB-2 and 2.7 µg/mL (≈ 7.25 µM) with KB.

`COC(=O)c1ccccc1Nc1c2c(=O)nc(-c3ccccc3)nc-2n(C)c2ccccc12`: the IC50 in the test with CCRF-HSB-2 and in the test on KB was more than 100 µg/mL each time.

Turning to `Cn1c2nc(-c3ccccc3)nc(=O)c-2c(NCCc2ccccc2)c2ccccc21`, the IC50 in the test on CCRF-HSB-2 worked out at 17.7 µg/mL (≈ 43.5 µM); with KB, 22 µg/mL (≈ 54.1 µM).

Take `Cn1c2nc(-c3ccccc3)nc(=O)c-2c(NCc2ccccc2)c2ccccc21`: the IC50 in the test on CCRF-HSB-2 is more than 100 µg/mL; with KB, 66.9 µg/mL (≈ 170 µM).

Turning to `CCn1c2nc(-c3ccccc3)nc(=O)c-2c(NCc2ccccc2)c2ccccc21`, the IC50 in the test with CCRF-HSB-2 came to 6.1 µg/mL (≈ 15 µM); in the test with KB, 4.7 µg/mL (≈ 11.6 µM).

Take `Nc1ccn([C@@H]2O[C@H](CO)[C@@H](O)[C@@H]2O)c(=O)n1` [CYTARABINE]: the figures for the IC50 in the test on CCRF-HSB-2 and in the test with KB were 0.017 µg/mL (≈ 0.0699 µM) and 0.42 µg/mL (≈ 1.73 µM), respectively.
